What was measured:
[1] = tested on: Canis familiaris; experiment: Compound was tested in vivo in dogs at a dose of 1.0 mg/kg through intravenous route and number of dogs in which ventricular fibrillation was induced was recorded.(Base line value-1)
[2] = tested on: Canis familiaris; experiment: Conduction time for ventricular refractory period of the second premature stimulus was tested in dogs at a dose of 3.0 mg/kg through intravenous administration. (baseline value- 123+/-4); assay type: functional, Canis lupus familiaris, Cardiac ventricle
[3] = tested on: Canis familiaris; experiment: Compound was tested in vivo in dogs at a dose of 3.0 mg/kg through intravenous route and number of dogs in which nonsustained ventricular arrhythmias were induced was recorded.(Base line value-2)
[4] = tested on: Canis familiaris; experiment: Conduction time from Q wave to T wave of lead II electrocardiogram corrected for heart rate was tested in dogs at a dose of 0.1 mg/kg through intravenous administration. (baseline value- 352+/-7); assay type: functional, Canis lupus familiaris
[5] = tested on: Canis familiaris; experiment: Conduction time from Q wave to T wave of lead II electrocardiogram corrected for heart rate was tested in dogs at a dose of 0.3 mg/kg through intravenous administration. (baseline value- 352+/-7); assay type: functional, Canis lupus familiaris
[6] = species: Oryctolagus cuniculus; experiment: Tested for conduction time measured at a pacing rate of 3 Hz in vitro with rabbit heart tissue preparations.; assay type: functional
In short: (§1)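 Isolated rabbit heart tissues, all from one heart, each its own baseline; 2 h equilibration, perfusate changed every 15 min, basal stimulation 2 Hz between measurements. Exposed to 10^-7, 10^-6 and 10^-5 M drug, 15 min each; values reported at 10^-5 M as percent change from baseline. Drug solutions prepared daily in glass-distilled water. Force and rate recorded on polygraph.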

[7] = species: Oryctolagus cuniculus; experiment: Tested for effective refractory period measured at a pacing rate of 1 Hz in vitro with rabbit heart tissue preparations.; assay type: functional
In short: as §1

[8] = tested on: Canis familiaris; experiment: Conduction time for ventricular refractory period of the second premature stimulus was tested in dogs at a dose of 1.0 mg/kg through intravenous administration. (baseline value- 123+/-4); assay type: functional, Canis lupus familiaris, Cardiac ventricle
[9] = tested on: Canis familiaris; experiment: Conduction time from the atrium to His bundle was tested in dogs at a dose of 3.0 mg/kg through intravenous administration. (baseline value 73+/-3 ); assay type: functional, Canis lupus familiaris
[10] = tested on: Canis familiaris; experiment: Conduction time from the His bundle to the onset of ventricular depolarizations was tested in dogs at a dose of 3.0 mg/kg through intravenous administration. (baseline value- 17+/-1 ); assay type: functional, Canis lupus familiaris, Cardiac ventricle
[11] = tested on: Canis familiaris; experiment: Compound was tested in vivo in dogs at a dose of 0.3 mg/kg through intravenous route and number of dogs in which ventricular fibrillation was induced was recorded.(Base line value-1)
[12] = tested on: Canis familiaris; experiment: Compound was tested in vivo in dogs at a dose of 0.3 mg/kg through intravenous route and number of dogs in which sustained ventricular arrhythmias were induced was recorded.(Base line value-1)
[13] = species: Oryctolagus cuniculus; experiment: Tested for rate automaticity measured in beats per minute from unpaced right atria of rabbit heart.; assay type: functional
In short: as §1

[14] = tested on: Canis familiaris; experiment: Compound was tested in vivo in dogs at a dose of 1.0 mg/kg through intravenous route and number of dogs in which sustained ventricular arrhythmias were induced was recorded.(Base line value-1)
[15] = tested on: Canis familiaris; experiment: Compound was tested in vivo in dogs at a dose of 0.1 mg/kg through intravenous route and number of dogs in which ventricular arrhythmias were not indicible was recorded.(Base line value-2)
[16] = tested on: Canis familiaris; experiment: Conduction time from Q wave to T wave of lead II electrocardiogram corrected for heart rate was tested in dogs at a dose of 3.0 mg/kg through intravenous administration. (baseline value- 352+/-7); assay type: functional, Canis lupus familiaris
[17] = species: Oryctolagus cuniculus; experiment: Tested for effective refractory period measured at a pacing rate of 3 Hz in vitro with rabbit heart tissue preparations.; assay type: functional; parameters: unit: %
In short: as §1

[18] = tested on: Canis familiaris; experiment: Conduction time for ventricular refractory period of the first premature stimulus was tested in dogs at a dose of 3.0 mg/kg through intravenous administration. (baseline value- 137+/-4); assay type: functional, Canis lupus familiaris, Cardiac ventricle
[19] = tested on: Canis familiaris; experiment: Conduction time for ventricular refractory period of the second premature stimulus was tested in dogs at a dose of 0.3 mg/kg through intravenous administration. (baseline value- 123+/-4); assay type: functional, Canis lupus familiaris, Cardiac ventricle
[20] = tested on: Canis familiaris; experiment: Conduction time for ventricular refractory period of the second premature stimulus was tested in dogs at a dose of 0.1 mg/kg through intravenous administration. (baseline value- 123+/-4); assay type: functional, Canis lupus familiaris, Cardiac ventricle
[21] = tested on: Canis familiaris; experiment: Compound was tested in vivo in dogs at a dose of 0.3 mg/kg through intravenous route and number of dogs in which ventricular arrhythmias were not indicible was recorded.(Base line value-2)
[22] = tested on: Canis familiaris; experiment: Compound was tested in vivo in dogs at a dose of 0.1 mg/kg through intravenous route and number of dogs in which nonsustained ventricular arrhythmias were induced was recorded.(Base line value-2)
[23] = tested on: Canis familiaris; experiment: Conduction time from the atrium to His bundle was tested in dogs at a dose of 0.3 mg/kg through intravenous administration. (baseline value- 73+/-3 ); assay type: functional, Canis lupus familiaris
[24] = tested on: Canis familiaris; experiment: Conduction time from Q wave to T wave of lead II electrocardiogram corrected for heart rate was tested in dogs at a dose of 1.0 mg/kg through intravenous administration. (baseline value- 352+/-7); assay type: functional, Canis lupus familiaris
[25] = tested on: Canis familiaris; experiment: Compound was tested in vivo in dogs at a dose of 0.1 mg/kg through intravenous route and number of dogs in which sustained ventricular arrhythmias were induced was recorded.(Base line value-1)
[26] = tested on: Canis familiaris; experiment: Compound was tested in vivo in dogs at a dose of 1.0 mg/kg through intravenous route and number of dogs in which ventricular arrhythmias were not indicible was recorded.(Base line value-2)
[27] = tested on: Canis familiaris; experiment: Conduction time from the His bundle to the onset of ventricular depolarizations was tested in dogs at a dose of 0.3 mg/kg through intravenous administration. (baseline value- 17+/-1 ); assay type: functional, Canis lupus familiaris, Cardiac ventricle
[28] = tested on: Canis familiaris; experiment: Conduction time from the His bundle to the onset of ventricular depolarizations was tested in dogs at a dose of 1.0 mg/kg through intravenous administration. (baseline value- 17+/-1 ); assay type: functional, Canis lupus familiaris, Cardiac ventricle
[29] = tested on: Canis familiaris; experiment: Conduction time for ventricular refractory period of the first premature stimulus was tested in dogs at a dose of 0.1 mg/kg through intravenous administration. (baseline value- 137+/-4); assay type: functional, Canis lupus familiaris, Cardiac ventricle
[30] = species: Oryctolagus cuniculus; experiment: Tested for conduction time measured at a pacing rate of 1 Hz in vitro with rabbit heart tissue preparations.; assay type: functional
In short: as §1

[31] = tested on: Canis familiaris; experiment: Compound was tested in vivo in dogs at a dose of 0.3 mg/kg through intravenous route and number of dogs in which nonsustained ventricular arrhythmias were induced was recorded.(Base line value-2)
[32] = tested on: Canis familiaris; experiment: Compound was tested in vivo in dogs at a dose of 3.0 mg/kg through intravenous route and number of dogs in which ventricular fibrillation was induced was recorded.(Base line value-1)
[33] = tested on: Canis familiaris; experiment: Conduction time from the atrium to His bundle was tested in dogs at a dose of 1.0 mg/kg through intravenous administration. (baseline value- 73+/-3 ); assay type: functional, Canis lupus familiaris
[34] = tested on: Canis familiaris; experiment: Compound was tested in vivo in dogs at a dose of 0.1 mg/kg through intravenous route and number of dogs in which ventricular fibrillation was induced was recorded.(Base line value-1)
[35] = tested on: Canis familiaris; experiment: Conduction time for ventricular refractory period of the first premature stimulus was tested in dogs at a dose of 1.0 mg/kg through intravenous administration. (baseline value- 137+/-4); assay type: functional, Canis lupus familiaris, Cardiac ventricle
[36] = tested on: Canis familiaris; experiment: Compound was tested in vivo in dogs at a dose of 1.0 mg/kg through intravenous route and number of dogs in which nonsustained ventricular arrhythmias were induced was recorded.(Base line value-2)
[37] = tested on: Canis familiaris; experiment: Compound was tested in vivo in dogs at a dose of 3.0 mg/kg through intravenous route and number of dogs in which ventricular arrhythmias were not indicible was recorded.(Base line value-2)
[38] = tested on: Canis familiaris; experiment: Conduction time from the atrium to His bundle was tested in dogs at a dose of 0.1 mg/kg through intravenous administration. (baseline value- 73+/-3 ); assay type: functional, Canis lupus familiaris
[39] = species: Oryctolagus cuniculus; experiment: Tested for force of contraction measured in mg at a pacing rate of 2 Hz in vitro with rabbit heart tissue preparations.; assay type: functional
In short: as §1

[40] = tested on: Canis familiaris; experiment: Conduction time from the His bundle to the onset of ventricular depolarizations was tested in dogs at a dose of 0.1 mg/kg through intravenous administration. (baseline value- 17+/-1 ); assay type: functional, Canis lupus familiaris, Cardiac ventricle
[41] = tested on: Canis familiaris; experiment: Compound was tested in vivo in dogs at a dose of 3.0 mg/kg through intravenous route and number of dogs in which sustained ventricular arrhythmias were induced was recorded.(Base line value-1)
[42] = tested on: Canis familiaris; experiment: Conduction time for ventricular refractory period of the first premature stimulus was tested in dogs at a dose of 0.3 mg/kg through intravenous administration. (baseline value- 137+/-4); assay type: functional, Canis lupus familiaris, Cardiac ventricle

CCCCN(CCCC)CCCC(O)c1ccc(NS(C)(=O)=O)cc1 (configuration not stated)
number of animals [1]: 1 animals
Time [2]: 115 ms
number of animals [3]: 1 animals
Time [4]: 370 ms
Time [5]: 358 ms
CT3 [6]: 5.2
ERP1 [7]: 9.5
Time [8]: 120 ms
Time [9]: 64 ms
Time [10]: 13 ms
number of animals [11]: 0 animals
number of animals [12]: 0 animals
Rate [13]: -20.3
number of animals [14]: 0 animals
number of animals [15]: 1 animals
Time [16]: 367 ms
ERP3 [17]: 10.4
Time [18]: 145 ms
Time [19]: 127 ms
Time [20]: 128 ms
number of animals [21]: 2 animals
number of animals [22]: 2 animals
Time [23]: 66 ms
Time [24]: 361 ms
number of animals [25]: 1 animals
number of animals [26]: 2 animals
Time [27]: 15 ms
Time [28]: 15 ms
Time [29]: 145 ms
CT1 [30]: -8.5
number of animals [31]: 4 animals
number of animals [32]: 0 animals
Time [33]: 64 ms
number of animals [34]: 0 animals
Time [35]: 145 ms
number of animals [36]: 3 animals
number of animals [37]: 0 animals
Time [38]: 71 ms
FOC [39]: 0
Time [40]: 13 ms
number of animals [41]: 2 animals
Time [42]: 147 ms
